Reference: paper PMC4094229 (European journal of medicinal chemistry, 2013)

Legend:
[1] = system: MCF-10A cells; test: MTT cell viability assay, normal breast MCF-10A; format: cell-based, human
[2] = system: MDA-MB-231 cells; test: Cell cycle distribution; format: cell-based, human; conditions: 24 h
[3] = system: MCF-7 cells; test: Cell cycle distribution; format: cell-based, human; conditions: 24 h
[4] = system: human breast cancer cell lines (MCF-7 and MDA-MB-231); test: MTT assay, activity against cancer cells; format: cell-based; conditions: 72 h, up to 50 μM
Procedure, shortened: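 ATCC cells were used. MCF-7 was grown in DMEM with 10% FBS, insulin, pyruvate and NEAA; MDA-MB-231 in DMEM with 10% FBS, NEAA and L-glutamine. Cells were seeded at 3×10³/well and exposed 72 h to 0, 1, 5, 10, 25, 50 μM, with a DMSO vehicle. MTT (5 mg/mL stock) was added for 2–4 h at 37°C; formazan was dissolved in DMSO and read at A570. Viability = mean OD treated/DMSO control; IC50 from three separate experiments.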

[5] = system: MCF-7 cells; test: MTT cell viability assay, MCF-7; format: cell-based; conditions: Homo sapiens, MCF7, 72 h, read-out: IC50 MCF-7, MTT, 72 h, 1-50 μM

C=C1C(=O)O[C@H]2C[C@H](C)[C@@]34C[C@@]5(C(=O)O[C@H]6C[C@@H](C)[C@@H]7[C@@H](OC(C)=O)C[C@H](O)[C@@]7(C)C[C@@H]65)[C@@H](C(C)=C3C[C@H]12)[C@@H]4O [Compound 1, Lineariifolianoid E]
toxicity to MCF-10A cells ([1]; normal breast cell line): low toxicity | effect on cell cycle progression ([2]; MDA-MB-231, 0, 1, 2.5 μM): dose-dependent cell cycle arrest in both S and G2/M phase | cell cycle arrest at 2.5 μM ([2]; MDA-MB-231, 2.5 μM): significant increase in the number of cells in both S and G2/M phases | effect on cell cycle progression ([3]; MCF-7, 0, 1, 2.5 μM): dose-dependent cell cycle arrest in the G2/M phase | cell cycle arrest at 2.5 μM ([3]; MCF-7, 2.5 μM): a majority of the MCF-7 cells were arrested in the G2/M phase

C=C1C(=O)O[C@H]2C[C@H](C)[C@H]3[C@@H](O)C[C@@](C)(O)[C@@]34O[C@H]4[C@H]12 [Compound 6, 5α,6α-epoxy-2α,4α-dihydroxy-1β-guai-11(13)-en-12,8α-olide]
activity against cancer cells [4]: did not show visible activity

C=C1C(=O)O[C@@H]2CC(C)=C3[C@@H](OC(C)=O)C[C@@](C)(O)[C@@H]3[C@@H](O)[C@H]12 [Compound 7, 6α-hydroxyinuchinenolide B]
activity against cancer cells [4]: did not show visible activity

CC(=O)O[C@H]1C=C(CCO)[C@@H](C)C[C@H]2OC(=O)[C@@H](C)[C@@H]12 [Compound 9, 6β-acetoxysundiversifolide]
activity against cancer cells [4]: did not exhibit any noticeable activity

C=C1C(=O)O[C@@H]2CC(C)=C3[C@@H](C[C@H]12)[C@](C)(O)C[C@@H]3O [Compound 10, deacetylinuchinenolide B]
activity against cancer cells [4]: did not show visible activity

C[C@@H]1C2=C[C@H]3[C@@H](C[C@@]2(C)CC[C@@H]1O)OC(=O)[C@@H]3C [Compound 15, 3β-hydroxy-11α,13-dihydroalantolactone]
activity against cancer cells [4]: did not exhibit any noticeable activity

COc1cccc2c1C(=O)c1c(O)c3c(c(O)c1C2=O)C[C@@](O)(C(=O)CO)C[C@@H]3O[C@H]1C[C@H](N)[C@H](O)[C@H](C)O1 [Doxorubicin]
IC50 [5]: 700 ± 60 nM

CC(=O)O[C@H]1C(=O)[C@@]2(C)[C@H]([C@H](OC(=O)c3ccccc3)[C@]3(O)C[C@H](OC(=O)[C@H](O)[C@@H](NC(=O)c4ccccc4)c4ccccc4)C(C)=C1C3(C)C)[C@]1(OC(C)=O)CO[C@@H]1C[C@@H]2O [Paclitaxel, reference compound]
IC50 ([1]; Homo sapiens, MCF-10A, 72 h, read-out: IC50 MCF-10A): 427 ± 55.4 nM
